# Measured values of several laboratories.
# Organism: Staphylococcus aureus
SMILES,test,system,setting,measurement,value
CN1CCN(CCCN2c3ccccc3Sc3ccc(Cl)cc32)CC1,"microbial killing, broth dilution",ATCC43300,18 h,MBC,64 µg/mL
COc1cc2c(cc1OC)-c1cc3ccc(OC)c(OC)c3c[n+]1CC2,microbial growth,,24 h,MIC50,205 µM
O=C(/C=C/C=C/c1ccccc1)c1ccccc1OCc1ccc(Cl)cc1,"microbial growth, well diffusion",MTCC96,"1000 µg/mL, 18 h",inhibition zone,7 mm
CN[C@H](CC(C)C)C(=O)N[C@H]1C(=O)N[C@@H](CC(N)=O)C(=O)N[C@H]2C(=O)N[C@H]3C(=O)N[C@H](C(=O)N[C@H](C(=O)O)c4cc(O)cc(O)c4-c4cc3ccc4O)[C@H](O)c3ccc(c(Cl)c3)Oc3cc2cc(c3O[C@@H]2O[C@H](CO)[C@@H](O)[C@H](O)[C@H]2O[C@H]2C[C@](C)(N)[C@H](O)[C@H](C)O2)Oc2ccc(cc2Cl)[C@H]1O,microbial growth,MSSA,clinical isolate,MIC90,1 µg/mL
CCCS(=O)(=O)Oc1ccc(C=NNC(=O)CSc2nc3c(C)cccc3c(=O)n2-c2ccccc2)cc1OC,"microbial growth, well diffusion",MRSA,20 µg/mL,inhibition zone,4 mm
C=C[C@]1(C)C[C@@H](OC(=O)CS[C@@H]2C[C@H]3CC[C@@H](C2)N3C)[C@]2(C)[C@H](C)CC[C@]3(CCC(=O)[C@H]32)[C@@H](C)[C@@H]1O,microbial growth,MRSA,clinical isolate,MIC90,0.125 µg/mL
O=C(/C=C/C=C/c1ccccc1)c1ccccc1OCc1ccc(Cl)c(Cl)c1,"microbial growth, well diffusion",MTCC96,"1000 µg/mL, 18 h",inhibition zone,7 mm
COc1cc2c(cc1OC)[C@@H]1Cc3ccc(OC)c(OC)c3CN1CC2,microbial growth,,24 h,MIC50,> 1600 µM
CCCS(=O)(=O)Oc1cc(C=NNC(=O)CSc2nc3ccc(Cl)cc3c(=O)n2-c2ccccc2)ccc1OC,"microbial growth, well diffusion",MRSA,20 µg/mL,inhibition zone,2 mm
O=C(/C=C/C=C/c1ccccc1)c1ccccc1OCc1ccccc1Cl,"microbial growth, well diffusion",MTCC96,"1000 µg/mL, 18 h",inhibition zone,7 mm
CC1(C)S[C@@H]2[C@H](NC(=O)[C@H](N)c3ccccc3)C(=O)N2[C@H]1C(=O)O,microbial growth,MRSA,clinical isolate,MIC90,> 128 µg/mL
CCCS(=O)(=O)Oc1cc(C=NNC(=O)CSc2nc3c(C)cccc3c(=O)n2-c2ccccc2)ccc1OC,"microbial growth, well diffusion",MRSA,20 µg/mL,inhibition zone,2 mm
CC(=O)NC[C@H]1CN(c2ccc(N3CCOCC3)c(F)c2)C(=O)O1,microbial growth,MRSA,clinical isolate,MIC90,2 µg/mL
CCS(=O)(=O)Oc1ccc(C=NNC(=O)CSc2nc3ccc(Cl)cc3c(=O)n2-c2ccccc2)cc1,"microbial growth, well diffusion",MRSA,20 µg/mL,inhibition zone,2 mm
CN(C)CCCN1c2ccccc2Sc2ccc(C(F)(F)F)cc21,"microbial killing, broth dilution",ATCC43300,18 h,MBC,64 µg/mL
O=C(O)c1cn(C2CC2)c2cc(N3CCNCC3)c(F)cc2c1=O,"microbial growth, well diffusion",MRSA,20 µg/mL,inhibition zone,3 mm
CC[C@H]1OC(=O)[C@H](C)[C@@H](O[C@H]2C[C@@](C)(OC)[C@@H](O)[C@H](C)O2)[C@H](C)[C@@H](O[C@@H]2O[C@H](C)C[C@H](N(C)C)[C@H]2O)[C@](C)(O)C[C@@H](C)/C(=N\OCOCCOC)[C@H](C)[C@@H](O)[C@]1(C)O,microbial growth,MRSA,clinical isolate,MIC90,64 µg/mL
